Assay results as given in ChEMBL document CHEMBL1123811, “gem-Diphosphonate and gem-phosphonate-phosphate compounds with specific high density lipoprotein inducing activity” (1987).

Experiments:
Format in all cases: functional
Rattus norvegicus [1] = organism: Rattus norvegicus; experiment: Activity to induce the elevation of HDL(High Density Lipoproteins)-Cholesterol in plasma lipids of male Wistar rats; parameters: concentration or dose not given beside the values
Method in brief: (§1)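 Wistar rats on normal diet; groups were vehicle control, an internal-standard diphosphonate, and test compounds. Dosed daily for 4 days; diphosphonates were dissolved in water or suspended in 1% (carboxymethyl)cellulose, 4 mL/kg. On day 5, after overnight fast, rats were killed under ether. EDTA plasma was assayed enzymatically for HDL-C after heparin-CaCl2 precipitation of VLDL/LDL, phospholipids, triglycerides and α/β-cholesterol ratio. Results are given as % of control.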

Rattus norvegicus [2] = organism: Rattus norvegicus; experiment: Activity to induce the elevation of phospholipids in plasma lipids of male Wistar rats; parameters: concentration or dose not given beside the values; method in brief: as §1
Rattus norvegicus [3] = organism: Rattus norvegicus; experiment: Activity to induce the elevation of triglycerides in plasma lipids of male Wistar rats; parameters: concentration or dose not given beside the values; method in brief: as §1
Rattus norvegicus [4] = organism: Rattus norvegicus; experiment: Activity to induce the elevation of alpha/beta cholesterol ratio in plasma lipids of male Wistar rats; parameters: concentration or dose not given beside the values; method in brief: as §1
Rattus norvegicus [5] = experiment: Activity to induce the elevation of phospholipids in plasma lipids of male Wistar rats after the sc administration of 5 mg/kg/day; conditions: route subcutaneous
Method in brief: (§2)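 Normal-diet Wistar rats were given the test agent once daily for 4 days and killed on day 5 after an overnight fast. Total plasma phospholipids (EDTA plasma) were measured chemically by the molybdate/vanadate reaction or enzymatically (phospholipid B test). Values are % of vehicle controls.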

Rattus norvegicus [6] = experiment: Activity to induce the elevation of triglycerides in plasma lipids of male Wistar rats after the sc administration of 5 mg/kg/day; conditions: route subcutaneous
Method in brief: (§3)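 Daily dosing of normal-diet Wistar rats ran for 4 days, with sacrifice on day 5 after an overnight fast. Plasma was collected by decapitation into EDTA. Total triglycerides were measured enzymatically and expressed as % change relative to the vehicle control group.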

Rattus norvegicus [7] = experiment: Activity to induce the elevation of alpha/beta cholesterol ratio in plasma lipids of male Wistar rats after the sc administration of 5 mg/kg/day; conditions: route subcutaneous
Method in brief: (§4)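 Rats (Wistar, normal diet) were treated daily for 4 days and fasted overnight, and EDTA plasma was taken on day 5. Total cholesterol was measured enzymatically, and β-lipoprotein cholesterol after heparin-CaCl2 precipitation. The α/β-cholesterol ratio is reported as % change from vehicle-treated controls.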

Rattus norvegicus [8] = experiment: Activity to induce the elevation of HDL(High Density Lipoproteins)-Cholesterol in plasma lipids of male Wistar rats after the sc administration of 5 mg/kg/day; conditions: route subcutaneous
Method in brief: (§5)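 Wistar rats on a normal diet were dosed daily for 4 days at the dose and route given. On day 5, after an overnight fast, they were killed under ether and blood was taken by decapitation into EDTA. Plasma HDL cholesterol was measured after heparin-CaCl2 precipitation of VLDL/LDL and is expressed as % change versus a vehicle control group.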

Rattus norvegicus [9] = experiment: Activity to induce the elevation of HDL(High Density Lipoproteins)-Cholesterol in plasma lipids of male Wistar rats after po administration of 100 mg/kg/day; method in brief: as §5
Rattus norvegicus [10] = experiment: Activity to induce the elevation of phospholipids in plasma lipids of male Wistar rats after po administration of 100 mg/kg/day; method in brief: as §2
Rattus norvegicus [11] = experiment: Activity to induce the elevation of alpha/beta cholesterol ratio in plasma lipids of male Wistar rats after po administration of 100 mg/kg/day; method in brief: as §4
Rattus norvegicus [12] = experiment: Activity to induce the elevation of triglycerides in plasma lipids of male Wistar rats after po administration of 100 mg/kg/day; method in brief: as §3
Rattus norvegicus [13] = experiment: Activity to induce the elevation of triglycerides of male Wistar rats after po administration of 100 mg/kg/day; method in brief: as §3
Rattus norvegicus [14] = organism: Rattus norvegicus; experiment: Activity to induce the elevation of alpha/beta cholesterol ratio of male Wistar rats; parameters: concentration or dose not given beside the values; method in brief: as §1
Rattus norvegicus [15] = experiment: Activity to induce the elevation of alpha/beta cholesterol ratio of male Wistar rats after po administration of 100 mg/kg/day; method in brief: as §4
Rattus norvegicus [16] = organism: Rattus norvegicus; experiment: Activity to induce the elevation of phospholipids of male Wistar rats; parameters: concentration or dose not given beside the values; method in brief: as §1
Rattus norvegicus [17] = organism: Rattus norvegicus; experiment: Activity to induce the elevation of triglycerides of male Wistar rats; parameters: concentration or dose not given beside the values; method in brief: as §1
Rattus norvegicus [18] = experiment: Activity to induce the elevation of HDL(High Density Lipoproteins)-Cholesterol of male Wistar rats after po administration of 100 mg/kg/day; method in brief: as §5
Rattus norvegicus [19] = experiment: Activity to induce the elevation of phospholipids of male Wistar rats after po administration of 100 mg/kg/day; method in brief: as §2
Rattus norvegicus [20] = organism: Rattus norvegicus; experiment: Activity to induce the elevation of HDL(High Density Lipoproteins)-Cholesterol of male Wistar rats; parameters: concentration or dose not given beside the values; method in brief: as §1

Compound: CCCCCCCCCCCCCCOc1ccc(CC(P(=O)(OCC)OCC)P(=O)(OCC)OCC)cc1
- Control (Rattus norvegicus [1]): 27%
- Control (Rattus norvegicus [2]): -4%
- Control (Rattus norvegicus [3]): -27%
- Control (Rattus norvegicus [4]): -28%

Compound: C[C@]12CC[C@@H]3c4ccc(O)cc4CC[C@H]3[C@@H]1CC[C@@H]2O [ESTRADIOL]
- Control (Rattus norvegicus [5]): -77%
- Control (Rattus norvegicus [6]): -51%
- Control (Rattus norvegicus [7]): -47%
- Control (Rattus norvegicus [8]): -83%

Compound: CC(C)OC(=O)C(C)(C)Oc1ccc(C(=O)c2ccc(Cl)cc2)cc1 [FENOFIBRATE]
- Control (Rattus norvegicus [9]): -45%
- Control (Rattus norvegicus [10]): -19%
- Control (Rattus norvegicus [11]): -80%
- Control (Rattus norvegicus [12]): 12%

Compound: CCOC(=O)C(C)(C)Oc1ccc(Cl)cc1 [CLOFIBRATE]
- Control (Rattus norvegicus [9]): -34%
- Control (Rattus norvegicus [10]): -22%
- Control (Rattus norvegicus [11]): -53%
- Control (Rattus norvegicus [12]): 28%

Compound: CCCCCCCCCCCCCCCC(O)(P(=O)(OC)OC)P(=O)(OC)OC
- Control (Rattus norvegicus [1]): -3%
- Control (Rattus norvegicus [2]): 4%
- Control (Rattus norvegicus [3]): 14%
- Control (Rattus norvegicus [4]): -38%

Compound: COP(=O)(OC)OC(c1ccc(Cl)cc1)P(=O)(OC)OC (configuration not stated) [MIFOBATE]
- Control (Rattus norvegicus [13]): 0%
- Percent change in alpha/beta cholesterol ratio versus control (Rattus norvegicus [14]): 180%
- Control (Rattus norvegicus [15]): 52%
- Plasma phospholipids, % change versus control (Rattus norvegicus [16]): 26%
- Percent change in plasma triglycerides versus control (Rattus norvegicus [17]): 0%
- Control (Rattus norvegicus [18]): 26%
- Control (Rattus norvegicus [19]): 17%
- HDL-cholesterol change relative to control (%) (Rattus norvegicus [20]): 157%

Compound: CCCCCCCCCCCCCCOc1ccc(CC(P(=O)(OC)OC)P(=O)(OC)OC)cc1
- Control (Rattus norvegicus [1]): 20%
- Control (Rattus norvegicus [2]): 10%
- Control (Rattus norvegicus [3]): 4%
- Control (Rattus norvegicus [4]): 14%

Compound: COP(=O)(OC)C(Cl)(CCCc1ccccc1)P(=O)(OC)OC
- Control (Rattus norvegicus [1]): 26%
- Control (Rattus norvegicus [2]): 24%
- Control (Rattus norvegicus [3]): -36%
- Control (Rattus norvegicus [4]): -9%

Compound: COP(=O)(OC)C(O)(c1ccc(F)cc1)P(=O)(OC)OC
- Percent change in alpha/beta cholesterol ratio versus control (Rattus norvegicus [14]): 64%
- Plasma phospholipids, % change versus control (Rattus norvegicus [16]): 3%
- Percent change in plasma triglycerides versus control (Rattus norvegicus [17]): 27%
- HDL-cholesterol change relative to control (%) (Rattus norvegicus [20]): 23%

Compound: COP(=O)(OC)OC(C(C)(C)c1ccc(Cl)cc1)P(=O)(OC)OC (configuration not stated)
- Percent change in alpha/beta cholesterol ratio versus control (Rattus norvegicus [14]): 59%
- Plasma phospholipids, % change versus control (Rattus norvegicus [16]): 37%
- Percent change in plasma triglycerides versus control (Rattus norvegicus [17]): -7%
- HDL-cholesterol change relative to control (%) (Rattus norvegicus [20]): 56%

Compound: COP(=O)(OC)OC(c1ccccc1)P(=O)(OC)OC (configuration not stated)
- Percent change in alpha/beta cholesterol ratio versus control (Rattus norvegicus [14]): 76%
- Plasma phospholipids, % change versus control (Rattus norvegicus [16]): 21%
- Percent change in plasma triglycerides versus control (Rattus norvegicus [17]): 32%
- HDL-cholesterol change relative to control (%) (Rattus norvegicus [20]): 4%

Compound: CCOP(=O)(OCC)C(Cl)(CCCc1ccccc1)P(=O)(OCC)OCC
- Control (Rattus norvegicus [1]): -2%
- Control (Rattus norvegicus [2]): 27%
- Control (Rattus norvegicus [3]): -4%
- Control (Rattus norvegicus [4]): -23%

Compound: COP(=O)(OC)C(Cl)(Cc1ccc(Cl)cc1)P(=O)(OC)OC
- Control (Rattus norvegicus [1]): 10%
- Control (Rattus norvegicus [2]): 7%
- Control (Rattus norvegicus [3]): 11%
- Control (Rattus norvegicus [4]): 81%

Compound: COP(=O)(OC)C(Cc1ccc(Cl)cc1)P(=O)(OC)OC
- Percent change in alpha/beta cholesterol ratio versus control (Rattus norvegicus [14]): 75%
- Plasma phospholipids, % change versus control (Rattus norvegicus [16]): 51%
- Percent change in plasma triglycerides versus control (Rattus norvegicus [17]): 62%
- HDL-cholesterol change relative to control (%) (Rattus norvegicus [20]): 38%

Compound: COP(=O)(OC)C(Cl)(CCCOc1ccccc1)P(=O)(OC)OC
- Control (Rattus norvegicus [1]): 57%
- Control (Rattus norvegicus [2]): 15%
- Control (Rattus norvegicus [3]): -3%
- Control (Rattus norvegicus [4]): -42%

Compound: COP(=O)(OC)C(O)(c1ccc(C(=O)c2ccc(Cl)cc2)cc1)P(=O)(OC)OC
- Percent change in alpha/beta cholesterol ratio versus control (Rattus norvegicus [14]): 46%
- Plasma phospholipids, % change versus control (Rattus norvegicus [16]): 39%
- Percent change in plasma triglycerides versus control (Rattus norvegicus [17]): -16%
- HDL-cholesterol change relative to control (%) (Rattus norvegicus [20]): 22%

Compound: COP(=O)(O)C(Cc1ccc(Cl)cc1)P(=O)(O)OC (configuration not stated)
- Percent change in alpha/beta cholesterol ratio versus control (Rattus norvegicus [14]): -20%
- Plasma phospholipids, % change versus control (Rattus norvegicus [16]): 6%
- Percent change in plasma triglycerides versus control (Rattus norvegicus [17]): -30%
- HDL-cholesterol change relative to control (%) (Rattus norvegicus [20]): 27%
